Results taken from ChEMBL document CHEMBL1136887, “Synthesis and evaluation of pharmacological profile of 1-aryl-6,7-dimethoxy-3,4-dihydroisoquinoline-2(1H)-sulfonamides” (Bioorg Med Chem, 2009).

Assays:
Mus musculus [1] = assay: Anticonvulsant activity in ip dosed DBA/2 mouse assessed as inhibition of auditory stimulation-induced tonic seizures administered 30 mins before auditory stimulation; format: functional; conditions: DBA/2, ip
How it was run: (§1)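 DBA/2 mice (8-12 g, 22-25 days old, either sex), groups of 10, given vehicle or drug ip and exposed to auditory stimulation 30 min later. Latency to and incidence of each seizure phase scored. ED50 per seizure phase derived from dose–response curves by Litchfield–Wilcoxon, with 95% confidence limits; at least 32 animals per ED50. Fisher's exact test used for incidence.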

Mus musculus [2] = assay: Anticonvulsant activity in ip dosed DBA/2 mouse assessed as inhibition of auditory stimulation-induced clonic seizures administered 30 mins before auditory stimulation; format: functional; conditions: DBA/2, ip; how it was run: as §1
Carbonic anhydrase 9 = Carbonic anhydrase 9 (Homo sapiens, UniProt Q16790); assay: Inhibition of human recombinant carbonic anhydrase 9 catalytic domain by stopped flow CO2 hydration method

Compound: COc1cc2c(cc1OC)C(c1ccc(Br)cc1)N(C(=O)CN1CCCCC1)CC2 (stereo not drawn)
- ED50 (Mus musculus [1]): 8.17 µmol/kg
- ED50 (Mus musculus [2]): 12.7 µmol/kg

Compound: COc1cc2c(cc1OC)C(c1ccccc1)NCC2 (stereo not drawn)
- ED50 (Mus musculus [1]): 19.3 µmol/kg
- ED50 (Mus musculus [2]): 44.8 µmol/kg

Compound: COc1cc2c(cc1OC)C(c1ccc(C)cc1)NCC2 (stereo not drawn)
- ED50 (Mus musculus [1]): 36.5 µmol/kg
- ED50 (Mus musculus [2]): 48.6 µmol/kg

Compound: COc1cc2c(cc1OC)C(c1ccc(C#N)cc1)NCC2 (stereo not drawn)
- ED50 (Mus musculus [1]): 48.6 µmol/kg
- ED50 (Mus musculus [2]): > 100 µmol/kg

Compound: COc1cc2c(cc1OC)C(c1ccc(F)cc1)NCC2 (stereo not drawn)
- ED50 (Mus musculus [1]): 26.4 µmol/kg
- ED50 (Mus musculus [2]): 57.8 µmol/kg

Compound: COc1cc2c(cc1OC)C(c1ccc([N+](=O)[O-])cc1)N(S(N)(=O)=O)CC2 (stereo not drawn)
- ED50 (Mus musculus [1]): > 100 µmol/kg
- Ki (Carbonic anhydrase 9): 0.48 µM
- ED50 (Mus musculus [2]): > 100 µmol/kg

Compound: COc1cc2c(cc1OC)C(c1ccc(N)cc1)NCC2 (stereo not drawn)
- ED50 (Mus musculus [1]): 28.6 µmol/kg
- ED50 (Mus musculus [2]): 46.6 µmol/kg

Compound: COc1cc2c(cc1OC)C(c1ccccc1)N(S(N)(=O)=O)CC2 (stereo not drawn)
- ED50 (Mus musculus [1]): 7.82 µmol/kg
- ED50 (Mus musculus [2]): > 100 µmol/kg

Compound: COc1cc2c(cc1OC)C(c1ccc(Br)cc1)N(S(N)(=O)=O)CC2 (stereo not drawn)
- ED50 (Mus musculus [1]): 67.3 µmol/kg
- Ki (Carbonic anhydrase 9): 8.2 µM
- ED50 (Mus musculus [2]): > 100 µmol/kg

Compound: COc1cc2c(cc1OC)C(c1cccc(N)c1)NCC2 (stereo not drawn)
- ED50 (Mus musculus [1]): 18.2 µmol/kg
- ED50 (Mus musculus [2]): 40.4 µmol/kg

Compound: COc1cc2c(cc1OC)C(c1cccc([N+](=O)[O-])c1)N(S(N)(=O)=O)CC2 (stereo not drawn)
- ED50 (Mus musculus [1]): > 100 µmol/kg
- Ki (Carbonic anhydrase 9): 6.45 µM
- ED50 (Mus musculus [2]): > 100 µmol/kg

Compound: COc1cc2c(cc1OC)C(c1ccc(C)cc1)N(S(N)(=O)=O)CC2 (stereo not drawn)
- ED50 (Mus musculus [1]): 51.7 µmol/kg
- Ki (Carbonic anhydrase 9): 6.75 µM
- ED50 (Mus musculus [2]): 97.1 µmol/kg

Compound: COc1cc2c(cc1OC)C(c1ccc(Cl)cc1)N(S(N)(=O)=O)CC2 (stereo not drawn)
- ED50 (Mus musculus [1]): 7.25 µmol/kg
- Ki (Carbonic anhydrase 9): 7.54 µM
- ED50 (Mus musculus [2]): 23.5 µmol/kg

Compound: COc1cc2c(cc1OC)C(c1ccc(C#N)cc1)N(S(N)(=O)=O)CC2 (stereo not drawn)
- ED50 (Mus musculus [1]): > 100 µmol/kg
- Ki (Carbonic anhydrase 9): 4.98 µM
- ED50 (Mus musculus [2]): > 100 µmol/kg

Compound: COc1cc2c(cc1OC)C(c1ccc(N)cc1)N(S(N)(=O)=O)CC2 (stereo not drawn)
- ED50 (Mus musculus [1]): 3.6 µmol/kg
- ED50 (Mus musculus [2]): 17.7 µmol/kg

Compound: COc1cc2c(cc1OC)C(c1ccc(F)cc1)N(S(N)(=O)=O)CC2 (stereo not drawn)
- ED50 (Mus musculus [1]): 41.8 µmol/kg
- ED50 (Mus musculus [2]): > 100 µmol/kg

Compound: COc1cc2c(cc1OC)C(c1cccc(N)c1)N(S(N)(=O)=O)CC2 (stereo not drawn)
- ED50 (Mus musculus [1]): 65.8 µmol/kg
- Ki (Carbonic anhydrase 9): 8.13 µM
- ED50 (Mus musculus [2]): > 100 µmol/kg

Compound: COc1cc2c(cc1OC)C(c1ccc(Cl)cc1)NCC2 (stereo not drawn)
- ED50 (Mus musculus [1]): 19.3 µmol/kg
- ED50 (Mus musculus [2]): 20.1 µmol/kg

Compound: COc1cc2c(cc1OC)C(c1ccc([N+](=O)[O-])cc1)NCC2 (stereo not drawn)
- ED50 (Mus musculus [1]): 56.1 µmol/kg
- ED50 (Mus musculus [2]): 101 µmol/kg

Compound: COc1cc2c(cc1OC)C(c1ccc(Br)cc1)NCC2 (stereo not drawn)
- ED50 (Mus musculus [1]): 12.5 µmol/kg
- ED50 (Mus musculus [2]): 30.6 µmol/kg

Compound: COc1cc2c(cc1OC)C(c1cccc([N+](=O)[O-])c1)NCC2 (stereo not drawn)
- ED50 (Mus musculus [1]): 7.2 µmol/kg
- ED50 (Mus musculus [2]): 19.3 µmol/kg

Compound: COc1cc2c(cc1OC)C(c1ccc(Cl)cc1)N(C(C)=O)CC2 (stereo not drawn)
- ED50 (Mus musculus [1]): 2.39 µmol/kg
- ED50 (Mus musculus [2]): 4.18 µmol/kg

Compound: CC1(C)O[C@@H]2[C@@H](CO[C@@]3(COS(N)(=O)=O)OC(C)(C)O[C@@H]23)O1 [TOPIRAMATE]
- ED50 (Mus musculus [1]): 18 µmol/kg
- ED50 (Mus musculus [2]): 35.7 µmol/kg
